Screens: PubChem, Sanford-Burnham Center for Chemical Genomics
FLuc inhib CS: firefly luciferase enzyme inhibitors, primary screen, artefact control for luciferase-based inhibitor screens, biochemical, luminescence, ATPLite; 200,000 compounds, 1.5% hits; AID 1006, 2008; inhibition, % at 10 µM; 10 min; Luciferin 4-monooxygenase (Photinus pyralis), P08659;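 active = inhibition above about 50% when tested at 10 µM, limit read from the data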
Target sequence (P08659 whole entry, looked up): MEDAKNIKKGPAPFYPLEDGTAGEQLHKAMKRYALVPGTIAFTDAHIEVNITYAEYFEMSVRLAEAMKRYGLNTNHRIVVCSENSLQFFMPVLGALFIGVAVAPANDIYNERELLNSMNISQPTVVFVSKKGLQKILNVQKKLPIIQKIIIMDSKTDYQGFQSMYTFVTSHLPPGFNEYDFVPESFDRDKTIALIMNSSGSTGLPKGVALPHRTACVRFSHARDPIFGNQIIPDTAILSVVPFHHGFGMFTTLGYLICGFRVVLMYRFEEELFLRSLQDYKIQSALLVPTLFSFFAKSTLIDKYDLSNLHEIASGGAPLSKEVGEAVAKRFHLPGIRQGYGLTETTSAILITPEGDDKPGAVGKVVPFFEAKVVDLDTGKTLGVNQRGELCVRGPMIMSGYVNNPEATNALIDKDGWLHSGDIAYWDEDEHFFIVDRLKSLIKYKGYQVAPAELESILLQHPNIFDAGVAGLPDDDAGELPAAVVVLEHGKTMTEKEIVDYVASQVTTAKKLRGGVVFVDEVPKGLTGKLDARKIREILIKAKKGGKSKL
FLuc stim CS: FLuc activators, initial screening, artefact control for FLuc-dependent activation tests, biochemical, ATPlite luminescence. Luciferin 4-monooxygenase (Photinus pyralis), P08659. ATPlite luciferase biochemical, 10 min; 0 = ATP-free wells, 1 = DMSO control. activation factor at 10 µM. 200,000 tested, under 10 active. AID 1027, 2008;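 active = luciferase activation factor, scaled between plate controls, of at least 2 with compound at 10 µM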
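System: Luciferase/luciferin detection reagent, cell-free biochemical luciferase assay | Medium: PBS buffer for ATP | Dosing: Test compounds dosed from 2 mM stocks in 100% DMSO | Timing: 10 min at ambient temperature | Signal: Luminescence measurement of luciferase light output | Evaluation: Luciferase activation, seen as luminescence increase over controls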
PPC-1+TRAIL kill: compounds killing PPC-1 cancer cells with TRAIL present, primary screen, TRAIL potentiator project, ATPLite luminescence, uHTS. PPC-1 cells + TRAIL, ATPLite viability luminescence. 220,000 compounds, 0.41% hits. AID 1443, 2008. cell killing (% activity), % at 4 µM or 5 µM;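 active = cell killing above 50% in the first pass at 4 µM, then a duplicate retest at 5 µM averaging 50% or more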
TRAIL sens C8: viability loss with TRAIL in NB7+C8 cells, primary screen, TRAIL sensitizer project, cell-based, ATPlite luminescence; inhibition (viability loss, TRAIL sensitization), % at 10 µM; 360,000 compounds, 1% hits;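 active = compounds causing at least 50% loss of cell viability in the single-dose screen, relative to plate controls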
PPC-1 tox: cytotoxicity in PPC-1 cells, confirmation, cytotoxicity control for TRAIL apoptosis potentiator project, cell-based, ATP content luminescence; cytotoxicity, % at 5 µM; PPC-1 viability, ATPlite luminescence, overnight; 1,200 compounds, 50% hits; shares compounds with PPC-1+TRAIL kill;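 active = reconfirmed compounds whose average cytotoxicity reaches 50% or more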
A number is an active result; – = inactive; · = no result given. Compounds with a hit are over-represented: about 1.6% of the library has one in this group of screens.

SMILES	FLuc inhib CS	FLuc stim CS	PPC-1+TRAIL kill	TRAIL sens C8	PPC-1 tox
CCN(CC(=O)Nc1c(C(=O)OC)[nH]c2ccc(Cl)cc12)c1ccc2c(c1)OCO2	–	–	–	–	–
NC(=O)c1ccsc1NC(=O)c1ccc(N2CCCC2=O)cc1	93	–	77	80	74
CCOC(=O)/C(C#N)=C1\SS/C(=C(/C#N)C(=O)OCC)S1	·	·	–	·	·
Cn1c(=NC(=O)c2ccco2)sc2ccccc21	86.0	–	50.4	58.8	53.3
NC(=O)N/N=C/c1ccc(-c2cccc(C(F)(F)F)c2)o1	–	–	–	–	·
O=S(=O)(c1ccc(Nc2ccc(-c3ccc4c(c3)OCCO4)nn2)cc1)N1CCCC1	–	–	–	–	·
CCOc1cc(C(=S)N2CCN(C)CC2)ccc1OCC(=O)N1CCOCC1	–	–	–	–	–
CC(=O)O[C@H]1[C@H](C)OC=C[C@@H]1OC(C)=O	·	·	·	–	·
O=C(O)c1ccc(CNCc2ccc(F)cc2)cc1	–	–	–	–	·
CC(C)(C)OC(=O)NN1CC(=O)N2[C@@H](Cc3c([nH]c4ccccc34)C2(C)C)C1=O	·	·	·	–	·
Cc1cccc(-c2nc3cc([N+](=O)[O-])ccc3o2)c1	–	–	–	–	·
O=C(/C=C/Nc1ccc(Nc2ccccc2)cc1)c1cccs1	–	–	–	–	·
COc1cccc(CNc2nc3cc(-c4ccccc4)sc3c(=O)n2C)c1	·	·	·	–	·
Cc1cnc(NC(=O)c2cc3ccccc3o2)s1	88.7	–	50.6	–	54.5
COc1ccc(-c2cn3c4c(sc3n2)CCCC4)cc1	91.1	–	76.0	79.4	73.8
CCCC(=O)Nc1ccc(-c2nc3cc(C)c(C)cc3o2)c(O)c1	–	–	–	–	·
CC(C)N1CCC1(C)C(=O)Nc1cc(-c2ccccc2)nn1C (centres undefined)	·	·	·	–	·
Cc1ccc(CNC(=O)CN2C(=O)C3(OCCCO3)c3ccccc32)cc1	–	–	–	–	·
COc1ccc2c(c1)C=C(CN1CCN(C3CCCC3)C(CCO)C1)CO2 (centres undefined)	–	–	–	–	·
CCCCN(C)S(=O)(=O)c1c(C)[nH]c(=O)[nH]c1=O	–	–	–	–	–
Nc1nc(CCl)nc(Nc2ccc3ccccc3c2)n1	·	·	96.0	95.2	95.4
CC(C)C[C@H]1COc2cccc(N3CCC[C@H]3CO)c2S(=O)(=O)N1	·	·	·	–	·
CC1C(=O)NN=C1C(=O)N/N=C\C(Br)=C\c1ccccc1 (centres undefined)	95.4	–	78.4	73.9	79.0
O=C1CC(c2ccccc2)C(C(=O)Nc2ccccc2F)N1 (centres undefined)	–	–	–	–	·
CCOc1ccc(/C=N/Nc2cc(=O)n(C)c(=O)n2C)cc1	–	–	–	–	·
SMILES	FLuc inhib CS	FLuc stim CS	PPC-1+TRAIL kill	TRAIL sens C8	PPC-1 tox
O=C(c1cc(-c2ccc(F)cc2)on1)N1CCCc2ccccc21	–	–	–	–	·
O=C(Nc1cccc(S(=O)(=O)C(F)F)c1)c1ccc(S(=O)(=O)N2CCCC2)cc1	–	–	–	–	·
O=C(Nc1ccccc1)Nc1cc(OCC(F)(F)F)cc(OCC(F)(F)F)c1	–	–	–	–	–
O=C(CN1C(=O)C2(OCCCO2)c2ccccc21)NCc1ccccc1	–	–	–	–	–
O=C(Cn1ncc2c([nH]c3ccccc32)c1=O)N1CCN(c2ccccn2)CC1	·	·	·	–	·
COC(=O)C1CCN(C(=O)C2CCN(C(=O)[C@@H](NS(=O)(=O)c3ccc(C)cc3)C(C)C)CC2)CC1	·	·	·	–	·
COc1ccc(N(C(=O)Cc2cccs2)C(C(=O)NC2CCCC2)c2ccncc2)cc1 (centres undefined)	·	·	·	–	·
COc1cc(/C=C(/C(=O)c2cccs2)c2nc3ccccc3[nH]2)cc(OC)c1O	76.9	–	–	–	–
Cc1cccc(/C(N)=N/OC(=O)N2c3ccccc3Sc3ccccc32)c1	–	–	–	–	·
CCCc1nnc(SCc2ccc(OC)cc2)n1N	–	–	–	–	–
O=C(CSc1nnc(-c2ccc(O)cc2)o1)Nc1ccc2c(c1)OCCO2	–	–	65	–	66
CCn1c(C)nc2cc(C(=O)NN=Cc3ccccc3OC(F)F)ccc21	·	·	·	–	·
O=C(CCl)N=c1sccn1Cc1ccccc1Cl	·	·	97.7	94.9	95.3
CCOC(=O)C1=C(COC(=O)c2ccc(Cl)nc2)NC(=O)NC1C (centres undefined)	·	·	·	–	·
O=P(CCCO)(Cc1ccccc1)Cc1ccccc1	·	·	·	–	·
CCC(CC)C(=O)N1c2ccc(F)cc2CCC1C (centres undefined)	–	–	–	–	·
CCOc1cc(N2CCOCC2)c(OCC)cc1NC(=O)CN1C(=O)NC(C)(c2ccc(OC)cc2)C1=O (centres undefined)	·	·	·	–	·
Cc1ccccc1NC(=O)CCCN1C(=O)C2CC=CCC2C1=O (centres undefined)	·	·	·	–	·
Cc1ccc(CSc2nnc(CNc3ccc(F)cc3)o2)cc1	–	–	–	–	·
COC(=O)c1ccc(OCC(=O)c2ccc(O)cc2O)cc1	65.4	–	–	–	–
CCCCN1C(=O)/C(=C2\SC(N3CCCCC3)=NC2=O)c2ccccc21	55	–	–	–	–
COc1ccc(O)c(C(=O)CC(=O)c2ccc(F)cc2)c1	–	–	79.5	80.1	75.4
CCN(CC)C(=O)CSc1ncnc2c(-c3cccs3)nsc12	–	–	–	–	–
COc1ccc(-c2noc(CCC(=O)NC3CCCCC3)n2)cc1OC	–	–	–	–	·
O=C(/C=C\Nc1cccc(F)c1)c1ccc2c(c1)OCO2	90	–	74	72	71
SMILES	FLuc inhib CS	FLuc stim CS	PPC-1+TRAIL kill	TRAIL sens C8	PPC-1 tox
Nc1ccc(-c2nc3ccc(-c4nc5ccccc5o4)cc3[nH]2)cc1	–	–	–	–	·
O=C(c1ccco1)N1CCN(c2ncnc3c2cnn3-c2ccccc2)CC1	–	–	–	–	–
CCOC(=O)N1CCN(CC(=O)Nc2nc3ccccc3s2)CC1	·	·	·	–	·
COc1ccc(-c2cc(=O)c3cc(OC)ccc3o2)cc1	78	–	66	66	68
Cc1ccccc1-c1nc(-c2ccccn2)no1	95	–	84	87	80
O=C(Nc1nccs1)c1cc2c(s1)CCCCC2	93.7	–	83.9	89.8	77.7
O=C(/C=C/c1ccco1)Nc1ccc2c(c1)OCCO2	89	–	64	64	63
CCO/C(=C/c1sc2ccc(OC)cc2[n+]1CCCS(=O)(=O)[O-])CC	–	–	–	–	·
COc1ccc(-c2nc(-c3cccs3)no2)cc1	·	·	–	63	–
O=C(O)/C=C/C(=O)Nc1ccccc1C(=O)OCC(=O)c1ccc2c(c1)OCCO2	96	–	78	53	79
CCCCN(C(=O)Cc1cccc(F)c1)c1c(N)n(CCC)c(=O)[nH]c1=O	–	–	–	–	·
O=[N+]([O-])c1cc(/C=N/NC(=S)Nc2ccccc2Cl)ccc1Cl	–	–	–	–	–
